Results: ChEMBL document CHEMBL3044653, “Synthesis and herbicidal activity of 2-(substituted phenoxyacetoxy)alkyl-5,5-dimethyl-1,3,2-dioxaphosphinan-2-one” (J Agric Food Chem, 2012)

How the values were obtained:
[1] = system: Eclipta prostrata; experiment: Post-emergence herbicidal activity against Eclipta prostrata assessed as inhibition at 75 g/hectare treated at two-leaf stage by green house assay; format: functional
Procedure, shortened: (§1)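 Greenhouse postemergence spray of diluted formulation solutions onto broadleaf weeds at the two-leaf stage. Primary screen at 150 g ai/ha, with selected compounds retested at 75 and 37.5 g ai/ha. Abutilon was tested at 150 g ai/ha only. Read-out is percent herbicidal damage relative to an untreated control.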

[2] = system: Brassica napus; experiment: Toxicity in Brassica napus (oilseed rape) assessed as inhibition at 150 g/hectare; format: functional
Procedure, shortened: (§2)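 For crop selectivity, conventional crop varieties were planted in 12 cm diameter plots and given a postemergence treatment at 150 g ai/ha. Injury was scored as percent inhibition, with 0–10% classed as safe to the crop.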

[3] = system: Setaria viridis; experiment: Post-emergence herbicidal activity against Setaria viridis (green foxtail) assessed as inhibition at 150 g/hectare treated at one-leaf stage by green house assay; format: functional
Procedure, shortened: (§3)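 Monocot weeds were sprayed postemergence in the greenhouse at the one-leaf stage with diluted formulation solutions. Primary dose was 150 g ai/ha, with follow-up doses of 75 and 37.5 g ai/ha for selected compounds. Activity is scored as percent herbicidal damage compared with an untreated control.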

[4] = system: Eclipta prostrata; experiment: Post-emergence herbicidal activity against Eclipta prostrata assessed as inhibition at 37.5 g/hectare treated at two-leaf stage by green house assay; format: functional; procedure, shortened: as §1
[5] = system: Setaria viridis; experiment: Post-emergence herbicidal activity against Setaria viridis (green foxtail) assessed as inhibition at 37.5 g/hectare treated at one-leaf stage by green house assay; format: functional; procedure, shortened: as §3
[6] = system: Amaranthus retroflexus; experiment: Post-emergence herbicidal activity against Amaranthus retroflexus assessed as inhibition at 150 g/hectare by green house assay; format: functional
[7] = system: Digitaria sanguinalis; experiment: Post-emergence herbicidal activity against Digitaria sanguinalis (hairy crabgrass) assessed as inhibition at 75 g/hectare treated at one-leaf stage by green house assay; format: functional; procedure, shortened: as §3
[8] = system: Ammannia baccifera; experiment: Post-emergence herbicidal activity against Ammannia baccifera assessed as inhibition at 150 g/hectare by green house assay; format: functional
[9] = system: Triticum aestivum; experiment: Toxicity in Triticum aestivum (wheat) plant assessed as inhibition at 150 g/hectare; format: organism-based; details: in vivo; procedure, shortened: as §2
[10] = system: Brassica juncea; experiment: Post-emergence herbicidal activity against Brassica juncea assessed as inhibition at 75 g/hectare treated at two-leaf stage by green house assay; format: functional; procedure, shortened: as §1
[11] = system: Radish; experiment: Post-emergence herbicidal activity against Raphanus sativus (radish) assessed as inhibition at 150 g/hectare by green house assay; format: functional
[12] = system: Brassica rapa subsp. oleifera; experiment: Post-emergence herbicidal activity against Brassica rapa subsp. oleifera assessed as inhibition at 150 g/hectare by green house assay; format: functional
[13] = system: Brassica oleracea; experiment: Post-emergence herbicidal activity against Brassica oleracea assessed as inhibition at 75 g/hectare by green house assay; format: functional
[14] = system: Setaria viridis; experiment: Post-emergence herbicidal activity against Setaria viridis (green foxtail) assessed as inhibition at 75 g/hectare treated at one-leaf stage by green house assay; format: functional; procedure, shortened: as §3
[15] = system: Echinochloa crus-galli; experiment: Post-emergence herbicidal activity against Echinochloa crus-galli (barnyard grass) assessed as inhibition at 75 g/hectare treated at one-leaf stage by green house assay; format: functional; procedure, shortened: as §3
[16] = system: Digitaria sanguinalis; experiment: Post-emergence herbicidal activity against Digitaria sanguinalis (hairy crabgrass) assessed as inhibition at 150 g/hectare treated at one-leaf stage by green house assay; format: functional; procedure, shortened: as §3
[17] = system: Chenopodium album; experiment: Post-emergence herbicidal activity against Chenopodium album assessed as inhibition at 75 g/hectare by green house assay; format: functional
[18] = system: Abutilon theophrasti; experiment: Post-emergence herbicidal activity against Abutilon theophrasti (velvetleaf) assessed as inhibition at 150 g/hectare treated at two-leaf stage by green house assay; format: functional; procedure, shortened: as §1
[19] = system: Oryza sativa; experiment: Toxicity in Oryza sativa (rice) plant assessed as inhibition at 150 g/hectare; format: organism-based; details: in vivo; procedure, shortened: as §2
[20] = system: Glycine max; experiment: Toxicity in Glycine max (soybean) plant assessed as inhibition at 150 g/hectare; format: organism-based; details: in vivo; procedure, shortened: as §2
[21] = system: Eclipta prostrata; experiment: Post-emergence herbicidal activity against Eclipta prostrata assessed as inhibition at 150 g/hectare treated at two-leaf stage by green house assay; format: functional; procedure, shortened: as §1
[22] = system: Radish; experiment: Post-emergence herbicidal activity against Raphanus sativus (radish) assessed as inhibition at 75 g/hectare by green house assay; format: functional
[23] = system: Chenopodium album; experiment: Post-emergence herbicidal activity against Chenopodium album assessed as inhibition at 150 g/hectare by green house assay; format: functional
[24] = system: Brassica rapa subsp. chinensis; experiment: Post-emergence herbicidal activity against Brassica rapa subsp. chinensis assessed as inhibition at 75 g/hectare by green house assay; format: functional
[25] = system: Digitaria sanguinalis; experiment: Post-emergence herbicidal activity against Digitaria sanguinalis (hairy crabgrass) assessed as inhibition at 37.5 g/hectare treated at one-leaf stage by green house assay; format: functional; procedure, shortened: as §3
[26] = system: Brassica rapa subsp. oleifera; experiment: Post-emergence herbicidal activity against Brassica rapa subsp. oleifera assessed as inhibition at 75 g/hectare by green house assay; format: functional
[27] = system: Echinochloa crus-galli; experiment: Post-emergence herbicidal activity against Echinochloa crus-galli (barnyard grass) assessed as inhibition at 37.5 g/hectare treated at one-leaf stage by green house assay; format: functional; procedure, shortened: as §3
[28] = system: Brassica oleracea; experiment: Post-emergence herbicidal activity against Brassica oleracea assessed as inhibition at 150 g/hectare by green house assay; format: functional
[29] = system: Brassica juncea; experiment: Post-emergence herbicidal activity against Brassica juncea assessed as inhibition at 150 g/hectare by green house assay; format: functional
[30] = system: Pontederia vaginalis; experiment: Post-emergence herbicidal activity against Monochoria vaginalis assessed as inhibition at 150 g/hectare by green house assay; format: functional
[31] = system: Ipomoea nil; experiment: Post-emergence herbicidal activity against Ipomoea nil (Japanese morning glory) assessed as inhibition at 150 g/hectare by green house assay; format: functional
[32] = system: Brassica juncea; experiment: Post-emergence herbicidal activity against Brassica juncea assessed as inhibition at 75 g/hectare by green house assay; format: functional
[33] = system: Amaranthus retroflexus; experiment: Post-emergence herbicidal activity against Amaranthus retroflexus assessed as inhibition at 75 g/hectare treated at two-leaf stage by green house assay; format: functional; procedure, shortened: as §1
[34] = system: Ammannia baccifera; experiment: Post-emergence herbicidal activity against Ammannia baccifera assessed as inhibition at 75 g/hectare by green house assay; format: functional
[35] = system: Zea mays; experiment: Toxicity in Zea mays (maize) plant assessed as inhibition at 150 g/hectare; format: organism-based; details: in vivo; procedure, shortened: as §2
[36] = system: Brassica juncea; experiment: Post-emergence herbicidal activity against Brassica juncea assessed as inhibition at 37.5 g/hectare treated at two-leaf stage by green house assay; format: functional; procedure, shortened: as §1
[37] = system: Brassica rapa subsp. chinensis; experiment: Post-emergence herbicidal activity against Brassica rapa subsp. chinensis assessed as inhibition at 150 g/hectare by green house assay; format: functional
[38] = system: Ipomoea nil; experiment: Post-emergence herbicidal activity against Ipomoea nil (Japanese morning glory) assessed as inhibition at 75 g/hectare by green house assay; format: functional
[39] = system: Echinochloa crus-galli; experiment: Post-emergence herbicidal activity against Echinochloa crus-galli (barnyard grass) assessed as inhibition at 150 g/hectare treated at one-leaf stage by green house assay; format: functional; procedure, shortened: as §3
[40] = system: Pontederia vaginalis; experiment: Post-emergence herbicidal activity against Monochoria vaginalis assessed as inhibition at 75 g/hectare by green house assay; format: functional
[41] = system: Gossypium hirsutum; experiment: Toxicity in Gossypium hirsutum (cotton) plant assessed as inhibition at 150 g/hectare; format: organism-based; details: in vivo; procedure, shortened: as §2
[42] = system: Brassica juncea; experiment: Post-emergence herbicidal activity against Brassica juncea assessed as inhibition at 150 g/hectare treated at two-leaf stage by green house assay; format: functional; procedure, shortened: as §1
[43] = system: Amaranthus retroflexus; experiment: Post-emergence herbicidal activity against Amaranthus retroflexus assessed as inhibition at 150 g/hectare treated at two-leaf stage by green house assay; format: functional; procedure, shortened: as §1
[44] = system: Amaranthus retroflexus; experiment: Post-emergence herbicidal activity against Amaranthus retroflexus assessed as inhibition at 37.5 g/hectare treated at two-leaf stage by green house assay; format: functional; procedure, shortened: as §1
[45] = system: Amaranthus retroflexus; experiment: Post-emergence herbicidal activity against Amaranthus retroflexus assessed as inhibition at 75 g/hectare by green house assay; format: functional

For CC1(C)COP(=O)(C(OC(=O)COc2ccc(Cl)cc2Cl)c2ccco2)OC1 (stereo not given), the inhibition at 75 g/ha [1] was 62%, the inhibition at 150 g/ha [2] was 40% and the inhibition at 150 g/ha [3] was 30%. For the same compound, the inhibition at 37.5 g/ha [4] was 60%, the inhibition at 37.5 g/ha [5] was 0% and the inhibition at 150 g/ha [6] was 80%. The inhibition at 75 g/ha [7] was 0%, the inhibition at 150 g/ha [8] was 100% and the “inhibition (INH)” value [9] was 10%. It also gave an inhibition at 75 g/ha [10] of 90%, an inhibition at 150 g/ha [11] of 85% and an inhibition at 150 g/ha [12] of 95%. For the same compound, the inhibition at 75 g/ha [13] was 80%, the inhibition at 75 g/ha [14] was 0% and the inhibition at 75 g/ha [15] was 0%. For the same compound, the inhibition at 150 g/ha [16] was 40%, the inhibition at 75 g/ha [17] was 70% and the inhibition at 150 g/ha [18] was 90%. For the same compound, the “inhibition (INH)” value [19] was 40%, the “inhibition (INH)” value [20] was 30% and the inhibition at 150 g/ha [21] was 80%. For the same compound, the inhibition at 75 g/ha [22] was 80%, the inhibition at 150 g/ha [23] was 80% and the inhibition at 75 g/ha [24] was 70%. For the same compound, the inhibition at 37.5 g/ha [25] was 0%, the inhibition at 75 g/ha [26] was 80% and the inhibition at 37.5 g/ha [27] was 0%. It also gave an inhibition at 150 g/ha [28] of 85%, an inhibition at 150 g/ha [29] of 95% and an inhibition at 150 g/ha [30] of 100%. The inhibition at 150 g/ha [31] was 100%, the inhibition at 75 g/ha [32] was 90% and the inhibition at 75 g/ha [33] was 70%. The inhibition at 75 g/ha [34] was 100%, the “inhibition (INH)” value [35] was 0% and the inhibition at 37.5 g/ha [36] was 85%. For the same compound, the inhibition at 150 g/ha [37] was 80%, the inhibition at 75 g/ha [38] was 100% and the inhibition at 150 g/ha [39] was 30%. The inhibition at 75 g/ha [40] was 100%, the “inhibition (INH)” value [41] was 30% and the inhibition at 150 g/ha [42] was 95%. For the same compound, the inhibition at 150 g/ha [43] was 80%, the inhibition at 37.5 g/ha [44] was 50% and the inhibition at 75 g/ha [45] was 70%.

With CC(OC(=O)COc1ccc(Cl)cc1Cl)P1(=O)OCC(C)(C)CO1 (stereo not given) the inhibition at 75 g/ha [1] was 70%, the inhibition at 150 g/ha [2] was 40% and the inhibition at 150 g/ha [3] was 30%. For the same compound, the inhibition at 37.5 g/ha [4] was 50%, the inhibition at 37.5 g/ha [5] was 0% and the inhibition at 150 g/ha [6] was 95%. For the same compound, the inhibition at 75 g/ha [7] was 0%, the inhibition at 150 g/ha [8] was 100% and the “inhibition (INH)” value [9] was 0%. For the same compound, the inhibition at 75 g/ha [10] was 95%, the inhibition at 150 g/ha [11] was 95% and the inhibition at 150 g/ha [12] was 100%. It also gave an inhibition at 75 g/ha [13] of 80%, an inhibition at 75 g/ha [14] of 0% and an inhibition at 75 g/ha [15] of 0%. For the same compound, the inhibition at 150 g/ha [16] was 30%, the inhibition at 75 g/ha [17] was 80% and the inhibition at 150 g/ha [18] was 95%. The “inhibition (INH)” value [19] was 10%, the “inhibition (INH)” value [20] was 30% and the inhibition at 150 g/ha [21] was 85%. The inhibition at 75 g/ha [22] was 90%, the inhibition at 150 g/ha [23] was 85% and the inhibition at 75 g/ha [24] was 80%. For the same compound, the inhibition at 37.5 g/ha [25] was 0%, the inhibition at 75 g/ha [26] was 90% and the inhibition at 37.5 g/ha [27] was 0%. For the same compound, the inhibition at 150 g/ha [28] was 90%, the inhibition at 150 g/ha [29] was 95% and the inhibition at 150 g/ha [30] was 100%. The inhibition at 150 g/ha [31] was 100%, the inhibition at 75 g/ha [32] was 95% and the inhibition at 75 g/ha [33] was 75%. For the same compound, the inhibition at 75 g/ha [34] was 100%, the “inhibition (INH)” value [35] was 0% and the inhibition at 37.5 g/ha [36] was 90%. For the same compound, the inhibition at 150 g/ha [37] was 85%, the inhibition at 75 g/ha [38] was 100% and the inhibition at 150 g/ha [39] was 30%. For the same compound, the inhibition at 75 g/ha [40] was 100%, the “inhibition (INH)” value [41] was 30% and the inhibition at 150 g/ha [42] was 95%. It also gave an inhibition at 150 g/ha [43] of 95%, an inhibition at 37.5 g/ha [44] of 70% and an inhibition at 75 g/ha [45] of 75%.
